Data: publication PMC6331719 (The EMBO Journal, 2018)
Each block holds one molecule with its values, some of them ahead of it. Square brackets hold non-standard residues; d marks the D form. Ends that are not written are not given here. Peptide text beside a SMILES is read from it. * marks the point of attachment. DON = [N-]=[N+]=CC(=O)CC[C@H](N)C(=O)O; Cbz = O=C(OCc1ccccc1)*

Columns and labels:
CFTR (Caco‐2 cells) = test: Ussing chamber, CFTR-dependent Cl- secretion in Caco-2 cells; type: cell-based, human; settings: for Effect on forskolin-inducible chloride current: Caco-2 or T84, 3 h, peptides 20 μg/ml, PT gliadin 500 μg/ml
Method in brief: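 Caco-2 or T84 monolayers grown on 0.4-μm Transwells to 800–1,200 Ω cm2, then mounted in Ussing chambers. Ringer both sides, 37°C, gassed with 95% O2/5% CO2. Cells pretreated 3 h with peptides (20 μg/ml) or PT gliadin (500 μg/ml), or given bath peptides (100 μM, 3–5 min) after 100 μM amiloride. VX-770 10 μM for 5 min. Forskolin 20 μM; peak CFTRinh172-sensitive Isc.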

[1] = tested on: CFTR (Caco-2 and T84 cells); test: Iodide efflux by SPQ in intestinal epithelial cells; type: cell-based, human; settings: forskolin stimulation, 20 μg/ml 3 h, n = 3
TG2 = TG2 activity and TG2-catalysed crosslinking in Caco-2 cells; type: cell-based, human; settings: Caco-2, Z-DON or TG2 siRNA
TG2 and CFTR = test: Co-immunoprecipitation of TG2 and CFTR, Caco-2 cells; type: cell-based, human; settings: Caco-2, pre-treatment
[2] = tested on: recombinant human NBD1 (rhNBD1); test: Surface plasmon resonance, rhNBD1; type: binding; settings: CM5 chip, 20°C, HEPES pH 7.4, 2 mM ATP, 5 mM MgCl2; at least three independent experiments
Method in brief: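 NBD1 was recombinant human residues 389–678, immobilised by amine coupling to 2000 RU; a blank flow cell served as reference. Running buffer also contained 150 mM NaCl, 0.05% Tween-20 and 1 mM DTT, at a flow of 20 μl/min. Each run used three start-up buffer injections, a zero control, then a concentration series of peptide analyte.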

CFTR = test: Co-immunoprecipitation of CFTR with biotinylated peptide, Caco-2 cells; type: binding, human; settings: Caco-2, biotinylated peptide, 1 h
Caco‐2 and T84 cells = test: Cell viability of Caco-2 / T84 cells; type: cell-based, human; settings: 3 h
NBD1 = NBD1 (Homo sapiens, UniProt P13569, F429S/F494N/Q637R); test: NBD1 ATPase activity; type: biochemical
celiac PBMC = test: Caco-2 / celiac PBMC bidimensional co-culture, cytokine release; type: cell-based, human; settings: lower compartment, celiac vs control PBMC
TG2 and NBD1 = test: Blue native PAGE, peptide with TG2 and rhNBD1; type: binding, human; settings: Ca2+-activated TG2, biotinylated peptide
Method in brief: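 Recombinant proteins and the indicated peptides were pre-incubated together at 4°C for 30 min in buffer. Samples were then run under native conditions to preserve peptide/protein complexes.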

enterocytes / T cells = settings: ref Maiuri et al, 2003; Meresse et al, 2009; Barone et al, 2014; cited from earlier work
[3] = target: wild‐type human NBD1[389–673], without any solubilizing mutations (human, UniProt P13569-1 389-673); test: native gel or EMSA
Sequence of wild‐type human NBD1[389–673], without any solubilizing mutations (P13569 389-673, change not shown): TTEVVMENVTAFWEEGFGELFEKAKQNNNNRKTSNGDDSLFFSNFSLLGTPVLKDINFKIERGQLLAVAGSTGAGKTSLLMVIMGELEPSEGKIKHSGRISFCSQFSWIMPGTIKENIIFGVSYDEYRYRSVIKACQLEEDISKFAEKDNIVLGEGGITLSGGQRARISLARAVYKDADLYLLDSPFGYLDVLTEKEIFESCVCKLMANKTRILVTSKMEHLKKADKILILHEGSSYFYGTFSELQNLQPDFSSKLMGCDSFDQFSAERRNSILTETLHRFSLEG

Sequence of NBD1 (P13569 389-678 F429S/F494N/Q637R): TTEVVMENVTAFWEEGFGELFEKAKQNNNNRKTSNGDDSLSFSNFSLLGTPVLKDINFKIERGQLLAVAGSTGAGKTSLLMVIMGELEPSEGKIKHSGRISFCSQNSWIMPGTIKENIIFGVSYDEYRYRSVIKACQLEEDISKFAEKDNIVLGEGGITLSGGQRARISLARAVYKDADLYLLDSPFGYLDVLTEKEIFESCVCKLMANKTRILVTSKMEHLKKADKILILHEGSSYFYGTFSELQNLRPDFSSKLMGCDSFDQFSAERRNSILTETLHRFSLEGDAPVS

Molecule: LQLQPFPQPQLPY PQPQLPYPQPQLPYPQPQPF [P33‐mer]
Effect on forskolin-inducible chloride current (CFTR (Caco‐2 cells)): but not P57–68, P33‐mer or PGAV

Molecule: GAVAAVGVVAGA [PGAV]
Effect on forskolin-inducible chloride current (CFTR (Caco‐2 cells)): but not P57–68, P33‐mer or PGAV
Effect on rate of iodide efflux [1]: not by P57–68 or PGAV

Molecule: COC(=O)[C@H](CC(C)C)NC(=O)[C@@H]1CCCN1C(=O)[C@@H](NC(=O)[C@H](CCC(=O)C=[N+]=[N-])NC(=O)OCc1ccccc1)C(C)C [Z‐DON] (Cbz-[DON]VPL-OMe)
Inhibition of P31–43-induced glutamine-lysine bonds in CFTR immunoprecipitates (TG2): undetectable
Prevention of P31–43-induced TG2–CFTR interaction (TG2 and CFTR): prevented

Molecule: LGQAAPFPPAAPY [4QA]
SPR binding to rhNBD1 [2]: strongly reduced as compared to unmutated P31–43
Co-immunoprecipitation with CFTR (CFTR): marginal interaction with CFTR protein
Inhibition of CFTR function by modified peptide (CFTR (Caco‐2 cells); Caco-2, 1 h): largely unable to inhibit CFTR function

Molecule: LGQQQPFPPQQPY-NH2 [P31–43, LGQQQPFPPQQPY]
Effect on cell viability (Caco‐2 and T84 cells): did not affect cell viability
IC50 (NBD1): 55.1 µM

SPR binding to rhNBD1 [2]: failed to induce any signal
Binding to TG2 and complex formation with NBD1 (TG2 and NBD1): but not P57–68
Molecule: QLQPFPQPQLPY [P57–68]
IFN-γ production (celiac PBMC): but not the P57–68 or P31–43 alone
Enterocyte stress / T cell activation (enterocytes / T cells): activating T cells in the absence of any toxic effect on epithelial cells
Effect on forskolin-inducible chloride current (CFTR (Caco‐2 cells)): but not P57–68, P33‐mer or PGAV
Effect on rate of iodide efflux [1]: not by P57–68 or PGAV

Molecule: CC(=O)OCOC(=O)CN(CC(=O)OCOC(C)=O)c1ccccc1OCCOc1ccccc1N(CC(=O)OCOC(C)=O)CC(=O)OCOC(C)=O [BAPTA‐AM]
Prevention of P31–43-induced TG2–CFTR interaction (TG2 and CFTR): prevented

binding result [3]: binds
B1: biotinylated P31–43 (peptide)
peptide: LGQQQPFPPQQPY
modifications: also: biotin tag, position not given here
